Compound activity: PubChem BioAssay, several laboratories
Dyrk1A ADPGlo – rat Dyrk1A kinase inhibitors, primary screen, biochemical, single point, plate reader; Dual specificity tyrosine-phosphorylation-regulated kinase 1A (Rattus norvegicus), Q63470; inhibition, % at 12.5 µM; AID 504441, 2011; ADP-Glo luminescence, NFATc1 peptide; 310,000 tested, 0.43% active; in the data active means inhibition above about 50%;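 further: plate controls were vehicle with enzyme for no effect and no enzyme for full effect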
PvdQ acylase – P. aeruginosa PvdQ acylase inhibitors, primary screen, biochemical, fluorescence, plate reader and imaging, single point; purified PvdQ acylase; inhibition, % at 10 µM; 340,000 tested, 0.063% active; in the data active means inhibition above about 30%, passing the limit was not always enough;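 further: 0% = vehicle neutral wells and 100% = reference inhibitor wells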
CAL PDZ FP-1 – CAL PDZ peptide-binding inhibitors, primary screen, biochemical, fluorescence polarization, Cer-tagged CAL PDZ, HTS | Golgi-associated PDZ and coiled-coil motif-containing protein (Homo sapiens), Q9HD26 | purified CAL PDZ, TMR-peptide fluorescence polarization, 1 h | inhibition, % at 20 µM | 330,000 tested, 0.02% active;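 active means highest replicate inhibition of at least 40%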;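 further: plate controls were DMSO neutral control wells for no effect and unlabeled competitor peptide control wells for full effect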
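System: tagged CAL PDZ domain. Schedule: 1 h room-temperature incubation prior to read. Signal: fluorescence polarization (mP). Measure: percent inhibition from loss of millipolarization.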
Tb MetRS inh – T. brucei MetRS inhibitors, primary screen, biochemical, luminescence. purified T. brucei MetRS, ATP depletion, Kinase-Glo luminescence. 360,000 tested, 0.4% active. inhibition, % at 11.9 µM. methionyl-tRNA synthetase (Trypanosoma brucei brucei);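 active means inhibition above a per-plate cutoff of the control wells' mean inhibition plus 3 SD, cut at about 5.5% in these data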;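 further: 0% = DMSO wells median and 100% = median of wells with control inhibitor compound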
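Material – parasite MetRS enzyme · Medium – HEPES-MgCl2-KCl buffer plus DTT, spermine, BSA, pyrophosphatase · Reagent – ATP, methionine and E. coli bulk tRNA substrates · Times – 15 min enzyme-compound preincubation, 2 h reaction, 10 min detection, 25 °C · Measured by – luminescence of leftover ATP · Evaluation – percent inhibition relative to median high and low control wells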
CAL PDZ FP-2 – untagged CAL PDZ binding inhibitors, primary screen, biochemical, fluorescence polarization, HTS | purified CAL PDZ, TMR-peptide fluorescence polarization, 1 h | inhibition, % at 24.9 µM | 300,000 tested, 0.92% active | AID 602252, 2012;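 active means mean inhibition of at least 30% with at least half of replicates also reaching 30%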;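 further: 0% = DMSO neutral control and 100% = excess unlabeled competitor peptide PRC23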
CDK5 inh – inhibitors of human CDK5/p35 kinase, primary screen, biochemical, single concentration | Recombinant CDK5/p35, ADP-Glo luminescence, 60 min | inhibition, % at 10 µM | 330,000 tested, 0.01% active | AID 488839, 2010;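 active means highest replicate inhibition of at least 50% and at least 75% of replicates reaching 50%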;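 further: plate controls were DMSO neutral control for no effect and GW8510 at 10 µM for full effect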
Target sequence (Q00535 whole entry, looked up): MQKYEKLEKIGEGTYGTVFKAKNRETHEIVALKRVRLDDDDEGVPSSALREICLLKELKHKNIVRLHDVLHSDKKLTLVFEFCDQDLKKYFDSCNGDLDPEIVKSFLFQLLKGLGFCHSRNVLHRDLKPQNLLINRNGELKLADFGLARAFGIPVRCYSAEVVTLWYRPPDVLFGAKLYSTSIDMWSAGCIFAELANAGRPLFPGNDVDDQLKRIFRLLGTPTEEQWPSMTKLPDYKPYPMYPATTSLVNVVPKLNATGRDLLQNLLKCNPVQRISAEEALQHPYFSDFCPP
Target sequence (Q15078 whole entry, looked up): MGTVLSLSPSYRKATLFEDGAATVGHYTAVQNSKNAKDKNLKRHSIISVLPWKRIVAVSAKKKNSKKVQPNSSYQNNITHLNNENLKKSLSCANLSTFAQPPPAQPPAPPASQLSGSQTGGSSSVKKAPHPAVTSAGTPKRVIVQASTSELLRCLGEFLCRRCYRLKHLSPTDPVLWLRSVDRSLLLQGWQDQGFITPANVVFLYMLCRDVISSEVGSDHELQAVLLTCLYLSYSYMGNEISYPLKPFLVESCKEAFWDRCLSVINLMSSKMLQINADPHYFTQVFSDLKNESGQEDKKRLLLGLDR
Dyrk1A artifact – ADP-Glo luciferase interference without Dyrk1A, dose response, artefact control for Dyrk1A inhibitor project, biochemical, luminescence, cherry-pick, set 02; shares compounds with Dyrk1A ADPGlo; ADP-Glo luciferase artifact assay, no Dyrk1A; AC50, µM (top dose mostly 12 µM), for inactives: top-dose activity change, negative = inhibition; 1,300 tested, under 10 active; AID 588348, 2011;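 active means fitted half-maximal dose AC50 no more than ten times the top valid tested dose, with luminescence dropping as dose rises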
* = called active by the depositor. Only some compounds are listed: those with a hit (about 1.4% of all), similar ones and a draw of the others.

How did CN(C)CCCOC(=O)COc1ccc(Br)cc1 do in these assays?
Dyrk1A ADPGlo: 68.5*; PvdQ acylase: -11.1; CAL PDZ FP-1: 0.0; Tb MetRS inh: 0.2; CAL PDZ FP-2: -31.4; CDK5 inh: -0.7; Dyrk1A artifact: 9.0%

What do the screens show for `CCC(C)NC(=O)C1CCCN(S(=O)(=O)c2ccc3c(c2)CC(C)N3C(=O)C2CC2)C1` (stereo unspecified)?
Dyrk1A ADPGlo: 57.6*; PvdQ acylase: 3.4; CAL PDZ FP-1: 1.0; Tb MetRS inh: -0.6; CDK5 inh: 0.2; Dyrk1A artifact: 10.7%

How did O=C(c1ccc2c3n(nc2c1)-c1ccccc1CO3)N1CCOCC1 do in these assays?
Dyrk1A ADPGlo: 58.6*; PvdQ acylase: -11.4; CAL PDZ FP-1: -1.7; Tb MetRS inh: -1.1; CAL PDZ FP-2: -3.2; CDK5 inh: 42.4; Dyrk1A artifact: 9.04µM*

How did C=CCn1c(SCC(=O)Nc2nc3ccccc3s2)nc(O)c(CC)c1=O do in these assays?
Dyrk1A ADPGlo: 51.1*; PvdQ acylase: -15.7; CAL PDZ FP-1: -1.2; Tb MetRS inh: 1.6; CDK5 inh: -1.2; Dyrk1A artifact: 5.9%

How did Oc1ccc(-c2nc3ncccn3c2Nc2ccc3c(c2)OCO3)cc1 do in these assays?
Dyrk1A ADPGlo: 59.5*; PvdQ acylase: 1.4; CAL PDZ FP-1: 1.1; Tb MetRS inh: -0.4; CAL PDZ FP-2: 0.5; CDK5 inh: 1.7; Dyrk1A artifact: 7.8%

How did CC12CCC(C(=O)Nc3nccs3)(OC1=O)C2(C)C (stereo unspecified) do in these assays?
Dyrk1A ADPGlo: -1.4; PvdQ acylase: -15.2; CAL PDZ FP-1: -2.1; Tb MetRS inh: 0.0; CAL PDZ FP-2: 2.0; CDK5 inh: -0.7

What do the screens show for `Cc1ccsc1/C=N/Nc1ncnc2nc[nH]c12`?
Dyrk1A ADPGlo: 53.8*; PvdQ acylase: -5.2; CAL PDZ FP-1: 0.5; Tb MetRS inh: -0.2; CAL PDZ FP-2: 2.0; CDK5 inh: 43.0; Dyrk1A artifact: 2.1%

What do the screens show for `O=C(COC(=O)COc1ccc(Cl)cc1Cl)NC1CC1`?
Dyrk1A ADPGlo: -1.2; PvdQ acylase: -6.5; CAL PDZ FP-1: -0.7; Tb MetRS inh: 0.1; CAL PDZ FP-2: -8.1; CDK5 inh: -2.0

Results for CC12CCC(C(=O)Nc3nc4ccc(Br)cc4s3)(OC1=O)C2(C)C (stereo unspecified) ?
Dyrk1A ADPGlo: 81.8*; PvdQ acylase: -0.8; CAL PDZ FP-1: -3.1; Tb MetRS inh: -0.5; CAL PDZ FP-2: -2.9; CDK5 inh: 0.0; Dyrk1A artifact: 7.2%

How did c1ccc(COc2cccc(-c3cc4nc(NCCc5ccncc5)ccn4n3)c2)cc1 do in these assays?
Tb MetRS inh: -0.4

What do the screens show for `O=C(Nc1ccc(F)cc1F)c1csc(-c2ccncc2)n1`?
Dyrk1A ADPGlo: 52.0*; PvdQ acylase: -10.7; CAL PDZ FP-1: -2.7; Tb MetRS inh: 0.4; CAL PDZ FP-2: -3.8; CDK5 inh: -3.2; Dyrk1A artifact: 6.8%

What do the screens show for `O=c1cc(-c2ccco2)oc2c1ccc1ccccc12`?
Dyrk1A ADPGlo: 59.0*; PvdQ acylase: -6.1; CAL PDZ FP-1: -2.6; Tb MetRS inh: -2.0; CAL PDZ FP-2: 3.3; CDK5 inh: 0.4; Dyrk1A artifact: 7.3%

What do the screens show for `COc1cc(CCC(=O)OCC(=O)Nc2ccccc2F)cc(OC)c1OC`?
Dyrk1A ADPGlo: -1.6; PvdQ acylase: -10.7; CAL PDZ FP-1: -2.7; Tb MetRS inh: 0.0; CAL PDZ FP-2: -3.9; CDK5 inh: -1.6

Results for COc1ccccc1NS(=O)(=O)c1cccc(NC(=O)NCCCl)c1 ?
Dyrk1A ADPGlo: 0.6; PvdQ acylase: -5.2; CAL PDZ FP-1: -0.9; Tb MetRS inh: -1.0; CAL PDZ FP-2: 2.0; CDK5 inh: 0.3

What do the screens show for `Cc1ccccc1-c1cc2nc(NCc3ccccc3F)n(C)c(=O)c2s1`?
Tb MetRS inh: -0.4

Results for CC(C)=CCc1cc(-c2oc3cc(O)cc(O)c3c(=O)c2O)ccc1O ?
Dyrk1A ADPGlo: 62.7*; PvdQ acylase: 5.8; CAL PDZ FP-1: -0.7; Tb MetRS inh: 0.5; CAL PDZ FP-2: -1.9; CDK5 inh: 2.4; Dyrk1A artifact: 9.5%

What do the screens show for `C(=N\Nc1ncnc2nc[nH]c12)/c1cccs1`?
Dyrk1A ADPGlo: 66.0*; PvdQ acylase: -0.5; CAL PDZ FP-1: -1.9; Tb MetRS inh: -0.7; CAL PDZ FP-2: -5.0; CDK5 inh: 24.3; Dyrk1A artifact: -0.8%

How did CCOC(=O)[C@]12CCCC=C1N(Cc1ccc(Cl)cc1Cl)C(=O)[C@H](CC(=O)N1CCN(C(=O)C3CC3)CC1)C2 do in these assays?
Tb MetRS inh: -0.1

What do the screens show for `O=S1(=O)CC(N2CCN(CCO)CC2)CN1Cc1ccccc1` (stereo unspecified)?
Tb MetRS inh: -0.8

How did O=C(O)COc1ccc2occ(C(=O)c3ccccc3)c2c1 do in these assays?
Dyrk1A ADPGlo: 66.0*; PvdQ acylase: -6.5; Tb MetRS inh: 0.4; CAL PDZ FP-2: -2.3; CDK5 inh: 0.3; Dyrk1A artifact: 7.8%

How did Cc1cc(C)c(S(=O)(=O)NCc2ccc3c(c2)OCO3)cc1C do in these assays?
PvdQ acylase: -10.1; CAL PDZ FP-1: -0.5; Tb MetRS inh: -0.2; CAL PDZ FP-2: -0.3; CDK5 inh: -1.5

How did Cc1ccccc1/C=N/Nc1ncnc2nc[nH]c12 do in these assays?
Dyrk1A ADPGlo: 62.8*; PvdQ acylase: -1.4; CAL PDZ FP-1: 0.5; Tb MetRS inh: -0.7; CAL PDZ FP-2: -6.1; CDK5 inh: 21.8; Dyrk1A artifact: 8.0%

How did Cn1cnc2c(=O)sc3ccccc3c21 do in these assays?
Dyrk1A ADPGlo: 70.4*; PvdQ acylase: -21.0; CAL PDZ FP-1: -0.9; Tb MetRS inh: -0.4; CDK5 inh: 2.0; Dyrk1A artifact: 10.8%

How did O=C(O)c1ccc(/C=N/Nc2ccc(C(F)(F)F)cn2)cc1 do in these assays?
Dyrk1A ADPGlo: 54.0*; PvdQ acylase: -3.7; CAL PDZ FP-1: -0.6; Tb MetRS inh: -0.7; CAL PDZ FP-2: -6.4; CDK5 inh: 56.9*; Dyrk1A artifact: 8.7%

How did CCOc1cccc(-c2ccc3nncn3c2)c1 do in these assays?
Tb MetRS inh: -0.3

What do the screens show for `Cc1cccc(C)c1NC(=O)C(C1CC1)n1c(-c2ccc(-c3ccccc3)cc2)nc2ccccc21` (stereo unspecified)?
Tb MetRS inh: 0.1
